In ChEMBL document CHEMBL1139365, “Inhibition of MDR1 activity in vitro by a novel class of diltiazem analogues: toward new candidates” (J Med Chem, 2009):
Calls of active or inactive are those of the source. No cut-off for these calls is given here.

Tests used:
[1] = tested on: A2780 ADR; assay: Reversal of P-gp 170-mediated multidrug resistance in human A2780/DX3 cells assessed as reduction in doxorubicin IC50 at IC0 pretreated for 6 hrs before doxorubicin administration measured after 3 days by MTT assay; type: cell-based; set-up: scale not given: the % may be the effect or the level left
Procedure, shortened: (§1)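 A2780/DX3 cells went into medium holding the modulator at its MTT-derived 0% or 5% growth-inhibition concentration. Doxorubicin (30–0.048 μM serial dilutions, modulator kept constant) was added 6 h later. MTT (2 mg/mL) was added after 3 days for 4 h at 37 °C, formazan dissolved in DMSO, A540 read. IC50 came from dose–response curves, repeated 4–6 times. % reduction is versus doxorubicin alone in the same experiment. Kruskal–Wallis/Mann–Whitney tests.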

[2] = tested on: A2780 ADR; assay: Reversal of P-gp 170-mediated multidrug resistance in human A2780/DX3 cells assessed as increase in intracellular doxorubicin accumulation at 5 times IC5 pretreated for 2 hrs before doxorubicin administration measured after 2 hrs by flow cytometry; type: cell-based
Procedure, shortened: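 A2780/DX3 cells (kept in 0.1 μM doxorubicin, drug withdrawn 2–3 days before use) seeded in flasks, grown 24 h to 75–85% confluence. Modulator given at five times the 5%-growth-inhibition concentration for 2 h, then 10 μM doxorubicin for 2 h more. Cells trypsinized, fixed in 3.7% paraformaldehyde/2% sucrose in PBS. Flow cytometry, 488 nm excitation, 575 nm bandpass. Read-out is MFI, with % increase taken from the MFI ratio to doxorubicin alone.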

[3] = tested on: A2780 ADR; assay: Reversal of P-gp 170-mediated multidrug resistance in human A2780/DX3 cells assessed as reduction in doxorubicin IC50 at IC5 pretreated for 6 hrs before doxorubicin administration measured after 3 days by MTT assay; type: cell-based; set-up: scale not given: the % may be the effect or the level left; procedure, shortened: as §1
[4] = tested on: A2780; assay: Antiproliferative activity against human A2780 cells after 3 days by MTT assay; type: functional, cell-based; conditions: for IC50: Homo sapiens, A2780, 72 h
Procedure, shortened: (§2)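 Cells plated 6–8 h in 96-well plates. Compound alone, in duplicate at ≥5 concentrations (3-fold serial dilutions, top 100 μM), with final DMSO […] after predilution in FCS. After 3 days, MTT 4 h at 37 °C, formazan dissolved in DMSO, A540. IC50 taken from single dose–response curves; 3–4 experiments. A2780/DX3 kept doxorubicin-free 2–3 days beforehand.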

[5] = tested on: A2780; assay: Antiproliferative activity against human A2780 cells at 9.4 uM after 3 days by MTT assay; type: functional; conditions: A2780, 72 h
[6] = Antiproliferative activity against human A2780/DX3 cells after 3 days by MTT assay; type: functional, cell-based; conditions: for IC50: Homo sapiens, A2780/DX3, 72 h; procedure, shortened: as §2
[7] = Antiproliferative activity against human A2780/DX3 cells at 4.2 uM after 3 days by MTT assay; type: functional; conditions: A2780/DX3, 72 h
[8] = tested on: A2780; assay: Antiproliferative activity against human A2780 cells at 13.1 uM after 3 days by MTT assay; type: functional; conditions: A2780, 72 h
[9] = Antiproliferative activity against human A2780/DX3 cells at 3.0 uM after 3 days by MTT assay; type: functional; conditions: A2780/DX3, 72 h
[10] = Antiproliferative activity against human A2780/DX3 cells at 0.84 uM after 3 days by MTT assay; type: functional; conditions: A2780/DX3, 72 h
[11] = tested on: A2780; assay: Antiproliferative activity against human A2780 cells at 1.97 uM after 3 days by MTT assay; type: functional; conditions: A2780, 72 h
[12] = Antiproliferative activity against human A2780/DX3 cells at 2.25 uM after 3 days by MTT assay; type: functional; conditions: A2780/DX3, 72 h
[13] = tested on: A2780; assay: Antiproliferative activity against human A2780 cells at 15.4 uM after 3 days by MTT assay; type: functional; conditions: A2780, 72 h
[14] = tested on: A2780; assay: Antiproliferative activity against human A2780 cells at 0.6 uM after 3 days by MTT assay; type: functional; conditions: A2780, 72 h
[15] = tested on: A2780; assay: Down regulation of P-gp 170 expression in human A2780 cells after 72 hrs by flow cytometry; type: functional, cell-based
Procedure, shortened: (§3)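 Cells exposed 72 h to compound at concentrations giving 5% or 0% growth inhibition. Then washed in PBS/2% FCS; 2.5 × 10^5 cells stained at 4 °C with anti-Pgp MM4.17 monoclonal, then FITC goat anti-mouse IgG, and analysed by flow cytometry.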

[16] = tested on: A2780 ADR; assay: Reversal of P-gp 170-mediated multidrug resistance in human A2780/DX3 cells assessed as increase in intracellular doxorubicin accumulation at 5 times IC5 pretreated for 2 hrs before doxorubicin administration measured after 2 hrs by epifluorescent microscopic analysis; type: cell-based
Procedure, shortened: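 A2780/DX3 cells on chamber slides at 75–85% confluence, pretreated 2 h with compound at five times the concentration giving 5% growth inhibition. Doxorubicin 10 μM then added for 2 h. Cells washed in cold PBS, fixed in 3.7% paraformaldehyde/2% sucrose, mounted and imaged by epifluorescence at 20X. Untreated and compound-only controls included.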

[17] = Down regulation of P-gp 170 expression in human A2780/DX3 cells after 72 hrs by flow cytometry; type: functional, cell-based; procedure, shortened: as §3
[18] = Antiproliferative activity against human A2780/DX3 cells at 1.2 uM after 3 days by MTT assay; type: functional; conditions: A2780/DX3, 72 h
[19] = Blockade of L-type calcium channel
[20] = Antiproliferative activity against human A2780/DX3 cells at 2.2 uM after 3 days by MTT assay; type: functional; conditions: A2780/DX3, 72 h
[21] = tested on: A2780; assay: Antiproliferative activity against human A2780 cells at 1.3 uM after 3 days by MTT assay; type: functional; conditions: A2780, 72 h
[22] = Antiproliferative activity against human A2780/DX3 cells at 0.5 uM after 3 days by MTT assay; type: functional; conditions: A2780/DX3, 72 h
[23] = tested on: A2780; assay: Antiproliferative activity against human A2780 cells at 6.1 uM after 3 days by MTT assay; type: functional; conditions: A2780, 72 h
[24] = Antiproliferative activity against human A2780/DX3 cells at 1.5 uM after 3 days by MTT assay; type: functional; conditions: A2780/DX3, 72 h
[25] = tested on: A2780; assay: Antiproliferative activity against human A2780 cells at 2.1 uM after 3 days by MTT assay; type: functional; conditions: A2780, 72 h
[26] = tested on: A2780; assay: Antiproliferative activity against human A2780 cells at 1.5 uM after 3 days by MTT assay; type: functional; conditions: A2780, 72 h
[27] = Antiproliferative activity against human A2780/DX3 cells at 1.0 uM after 3 days by MTT assay; type: functional; conditions: A2780/DX3, 72 h
[28] = tested on: A2780; assay: Antiproliferative activity against human A2780 cells at 10 uM after 3 days by MTT assay; type: functional; conditions: A2780, 72 h
[29] = Antiproliferative activity against human A2780/DX3 cells at 6.2 uM after 3 days by MTT assay; type: functional; conditions: A2780/DX3, 72 h
[30] = tested on: A2780; assay: Antiproliferative activity against human A2780 cells at 5.3 uM after 3 days by MTT assay; type: functional; conditions: A2780, 72 h
[31] = Antiproliferative activity against human A2780/DX3 cells at 1.9 uM after 3 days by MTT assay; type: functional; conditions: A2780/DX3, 72 h
[32] = tested on: A2780; assay: Antiproliferative activity against human A2780 cells at 3.1 uM after 3 days by MTT assay; type: functional; conditions: A2780, 72 h
[33] = Antiproliferative activity against human A2780/DX3 cells at 3.7 uM after 3 days by MTT assay; type: functional; conditions: A2780/DX3, 72 h

IC50 [4] [µM] | SMILES | Activity [1] [%] | Activity [2] | Activity [3] [%] | IC5 [4] [µM] | IC5 [6] [µM] | IC50 [6] [µM] | further results
148 | COC1(c2ccc(Br)cc2)SC=C(C)n2c1noc2=O (stereo not drawn) | -9 | < 48% | -9 | 21.6 | 8.9 | > 100 | inhibition at 9.4 µM [5]: 0%; inhibition at 4.2 µM [7]: 0%
166 | COC1(c2ccc(Cl)cc2)SC=C(C)n2c1noc2=O (stereo not drawn) | – | < 48% | – | 28.4 | 11.7 | 113 | inhibition at 13.1 µM [8]: 0%; inhibition at 3 µM [9]: 0%
> 100 | CC1=CSC(O)(c2cccc(Cl)c2)c2noc(=O)n21 (stereo not drawn) | 7 | < 48% | 7 | 24.3 | 3.89 | > 100 | inhibition at 0.84 µM [10]: 0%; inhibition at 1.97 µM [11]: 0%
> 100 | COc1ccc(C2(O)SC=C(C)n3c2noc3=O)cc1 (stereo not drawn) | 10 | < 48% | 12 | 40.1 | 26.7 | > 100 | inhibition at 2.25 µM [12]: 0%; inhibition at 15.4 µM [13]: 0%
> 100 | O=c1onc2n1C=CSC2(O)c1ccccc1 (stereo not drawn) | -36 | inactive | -18 | 4.4 | 32.1 | > 100 | inhibition at 0.6 µM [14]: 0%; Activity [15]: inactive; Activity [16]: inactive; Activity [17]: inactive; inhibition at 1.2 µM [18]: 0%
163 | COc1ccc([C@@H]2Sc3ccccc3N(CCN(C)C)C(=O)[C@@H]2OC(C)=O)cc1 [DILTIAZEM] | -72 | 699% | -84 | 2.8 | 20.6 | > 100 | EC50 [19]: 0.79 µM; Activity [15]: inactive; inhibition at 2.2 µM [20]: 0%; inhibition at 1.3 µM [21]: 0%; Activity [17]: inactive
> 100 | CC1=CSC(O)(c2ccc(C)cc2)c2noc(=O)n21 (stereo not drawn) | 4 | < 48% | -1 | 28.8 | 31.1 | > 100 | inhibition at 0.5 µM [22]: 0%; inhibition at 6.1 µM [23]: 0%
> 100 | CC1=CSC(O)(c2ccc([N+](=O)[O-])cc2)c2noc(=O)n21 (stereo not drawn) | 26 | < 48% | -10 | 7.7 | 2.9 | > 100 | inhibition at 1.5 µM [24]: 0%; inhibition at 2.1 µM [25]: 0%
> 100 | CCOC1(c2ccc(Br)cc2)SC=C(C)n2c1noc2=O (stereo not drawn) | 6 | < 48% | -8 | 3.3 | 7.8 | > 100 | EC50 [19]: 0.04 µM; inhibition at 1.5 µM [26]: 0%; inhibition at 1 µM [27]: 0%
> 100 | CC1=CSC(O)(c2ccccc2)c2noc(=O)n21 (stereo not drawn) | -16 | < 48% | -2 | 100 | 49.4 | > 100 | inhibition at 10 µM [28]: 0%; inhibition at 6.2 µM [29]: 0%
60 | CC1=CSC(O)(c2cccc(C(F)(F)F)c2)c2noc(=O)n21 (stereo not drawn) | -22 | < 48% | -4 | 18.3 | 12.6 | 71 | inhibition at 5.3 µM [30]: 0%; inhibition at 1.9 µM [31]: 0%
159 | CC1=CSC(O)(c2cccc([N+](=O)[O-])c2)c2noc(=O)n21 (stereo not drawn) | -21 | < 48% | 10 | 3.95 | 15.9 | 129 | inhibition at 3.1 µM [32]: 0%; inhibition at 3.7 µM [33]: 0%
